# High-throughput results deposited in PubChem by several laboratories.
# Most compounds without a hit are left out; they make up all but 2.8% or so of the library.
# MC4R antagonist: MC4R antagonists of cAMP signaling, primary screen, cell-based, TR-FRET, antagonist arm of biased-ligand search; Melanocortin receptor 4 (Homo sapiens), P32245; MC4R-expressing cells, MTII-stimulated cAMP, LANCE TR-FRET; inhibition, % at 6.5 µM; actives 0.48% (n = 360,000); AID 540295, 2011;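 active = inhibition above its plate's cutoff, the mean of tested wells on that plate plus 3 SD, cut at about 29% in these data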
#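 System: U2OS-MC4R stable cell line; Technique: Eu-cAMP/anti-cAMP TR-FRET, emission 671 nm; Repeats: single well per compound; Also added: Melanotan II; Dosing: one concentration, 6.5 µM nominal; Schedule: 30-min compound, 1-h challenge, 1-h detection, room temperature.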
# EBI2 antag: EBI2 receptor antagonists, beta-arrestin recruitment, primary screen, cell-based, luminescence, 7a,25-OHC stimulation, uHTS. G-protein coupled receptor 183 (Homo sapiens), P32249. 7a,25-OHC stimulated. inhibition, % at 5 µM. actives 0.81% (n = 360,000); in the data active = inhibition above about 38%;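 note: enzyme fragment complementation signal reports receptor beta-arrestin coupling in cells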
# MC4R ag barr: MC4R agonists recruiting beta-arrestin, primary screen, cell-based, luminescence, agonist arm of biased-ligand search | U2OS MC4R beta-arrestin complementation; percent of melanotan II response, DMSO zero | activation, % at 8.9 µM | actives 0.98% (n = 360,000);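 active = activation above a per-plate cutoff, the mean activation of sample wells on that plate plus 3 SD, cut at about 8% in these data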
# HTR2A ag: mouse Htr2a agonists via beta-arrestin recruitment, primary screen, cell-based, luminescence | 5-hydroxytryptamine receptor 2A (Mus musculus), P35363 | CHO-K1 mHTR2A beta-arrestin complementation; percent of 30 µM serotonin response | activation, % at 7.6 µM | actives 0.66% (n = 360,000) | AID 624169, 2012;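 active = activation above a run cutoff, the mean activation of all tested compounds plus 3 SD, cut at about 14% in these data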
# Target sequence (P35363 whole entry, looked up): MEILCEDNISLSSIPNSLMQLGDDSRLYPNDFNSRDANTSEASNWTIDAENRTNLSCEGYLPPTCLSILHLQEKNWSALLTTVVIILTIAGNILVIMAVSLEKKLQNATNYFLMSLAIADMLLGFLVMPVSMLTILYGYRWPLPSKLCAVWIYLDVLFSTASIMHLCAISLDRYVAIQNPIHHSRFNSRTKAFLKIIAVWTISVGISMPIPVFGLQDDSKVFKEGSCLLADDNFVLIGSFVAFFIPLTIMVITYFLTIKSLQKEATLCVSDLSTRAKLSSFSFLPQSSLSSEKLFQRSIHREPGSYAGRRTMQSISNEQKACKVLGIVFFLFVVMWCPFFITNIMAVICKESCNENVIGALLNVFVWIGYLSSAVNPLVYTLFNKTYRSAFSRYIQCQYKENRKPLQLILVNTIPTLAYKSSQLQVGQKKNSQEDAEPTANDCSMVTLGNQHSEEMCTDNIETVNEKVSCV
# MC4R barr ag: MC4R beta-arrestin agonists, retest, confirmation, cell-based, luminescence, U2OS | actives 31% (n = 2,400) | AID 602192, 2012 | U2OS MC4R beta-arrestin recruitment; scaled DMSO 0%, Melanotan II 100% | activation, % at 8.9 µM | shares compounds with MC4R ag barr;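 active = mean activation across replicates above the hit cutoff set in the earlier primary screen, cut at about 8% in these data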
# MOR-DOR barr ag: agonists of MOR-DOR heterodimerization, counter-screen for MC4R biased agonist project, cell-based, luminescence; actives 5.8% (n = 2,400); U2OS PathHunter beta-arrestin, beta-gal luminescence; percent of deltorphin B response, DMSO zero; activation, % at 9.2 µM; AID 602194, 2012; shares compounds with MC4R ag barr;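 active = mean activation across replicates exceeds the hit threshold derived in the earlier primary screen, cut at about 18% in these data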
# MOR ag counter: OPRM1 agonists via beta-arrestin recruitment, confirmation, counter-screen for mouse HTR2A agonist project, cell-based, luminescence, single concentration; shares compounds with HTR2A ag; U2OS OPRM1 beta-arrestin PathHunter; DMSO 0%, DAMGO 9.3 µM 100%; activation, % at 9.3 µM; actives 5.3% (n = 2,300); AID 624380, 2012;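 active = mean activation above the mean of DMSO-only wells plus 3 SD, cut at about 0.5% in these data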
# m5-HT2A ag conf: mouse HTR2A agonists, beta-arrestin recruitment, confirmation, cell-based, luminescence, CHO-K1 PathHunter, triplicate; DMSO 0%, 30 µM serotonin 100%; shares compounds with HTR2A ag; actives 19% (n = 2,300); activation, % at 7.6 µM;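 active = mean activation across triplicates above the hit threshold derived in the original primary screen, cut at about 15% in these data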
# EBI2 conf: EBI2 antagonist hit retest, beta-arrestin, confirmation, cell-based, single concentration, luminescence, 7a,25-OHC stimulation | shares compounds with EBI2 antag | 7a,25-OHC antagonism | inhibition, % at 5 µM | actives 29% (n = 2,400);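 active = inhibition of at least 50%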
# EBI2 ag: EBI2 agonist activity of antagonist hits, confirmation, counter-screen for EBI2 antagonist project, cell-based, single concentration, agonist mode, luminescence; shares compounds with EBI2 antag; EBI2-expressing cells, 60 min; 0% vehicle, 100% 7α,25-dihydroxycholesterol control; activation, % at 5 µM; 2,400 tested, under 10 active;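 active = activation of at least 50%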
# bGal cs: E. coli beta-galactosidase enzyme inhibition, confirmation, counter-screen for EBI2 antagonist project, biochemical, luminescence, single concentration. purified beta-galactosidase, luminescent Galacton Star, 15 min. shares compounds with EBI2 antag. actives 1% (n = 2,400). AID 652176, 2013. inhibition, % at 5 µM;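 active = replicate-average signal at least 3 plate SD below neutral wells, shown as high inhibition, flagging enzyme-inhibiting false positives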;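 note: higher means stronger loss of beta-gal luminescence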
# A number is an active result; . = inactive; / = not tested or not shown.
SMILES,MC4R antagonist,EBI2 antag,MC4R ag barr,HTR2A ag,MOR ag counter,m5-HT2A ag conf,others
O=C(Nc1ccc(Cl)cc1F)c1ccc2c(c1)C(=O)N(Cc1ccncc1)C2=O,.,50.6,.,19.4,.,.,EBI2 conf=.;EBI2 ag=.;bGal cs=.
COc1cc(C(=O)Nc2cccc(-c3nncn3C)c2)cc(OC)c1OC,.,.,.,15.2,.,.,
Clc1ccc(Cl)c(-c2nn3c(COc4ccccc4)nnc3s2)c1,.,53.1,17.2,.,/,/,MC4R barr ag=11.4;MOR-DOR barr ag=.;EBI2 conf=.;EBI2 ag=.;bGal cs=.
CN(C)C(=O)c1cccc(-c2cnc3c(NC=O)cc(-c4ccccc4Cl)cn23)c1,.,62,9.8,.,/,/,MC4R barr ag=8.9;MOR-DOR barr ag=.;EBI2 conf=.;EBI2 ag=.;bGal cs=.
C[C@@H]1CN([C@H](C)CO)C(=O)CCCn2nncc2CO[C@@H]1CN(C)S(=O)(=O)c1ccccc1F,.,.,.,.,/,/,
CN(C(=O)C1Cc2c(-c3ccc(Cl)cc3)ccnc2O1)c1ccccc1 (configuration not stated),.,.,.,.,/,/,
CNC(=O)C1CCN(S(=O)(=O)c2c(C)noc2/C=C/c2ccc(OC)cc2)CC1,.,.,.,20,.,.,
COc1cc(NC(=O)Nc2nc(C(N)Cc3ccc(C(F)(F)F)cc3)cs2)cc(OC)c1OC (configuration not stated),.,.,20.4,42.2,.,28.9,MC4R barr ag=20.8;MOR-DOR barr ag=.
COc1ccc(N2CC(C(=O)Nc3ccc(S(=O)(=O)N4CCCC4)cc3)CC2=O)cc1 (configuration not stated),.,50.1,.,14.6,.,.,EBI2 conf=.;EBI2 ag=.;bGal cs=.
COc1ccc(NC(=O)Nc2nc(C(N)Cc3ccc(C(F)(F)F)cc3)cs2)cc1 (configuration not stated),.,.,32.9,21.4,1.5,.,MC4R barr ag=28.3;MOR-DOR barr ag=.
Cc1ccc(NC(=O)CSc2nc(N)cc(=O)[nH]2)cc1S(=O)(=O)N1CCCCC1,.,.,.,.,/,/,
Cc1ccc(S(=O)(=O)Nc2ccccc2C(=O)Nc2nc(-c3ccc(F)cc3)cs2)cc1,.,.,.,.,/,/,
CCCn1c(SCC(=O)c2cc(C)c(C)cc2C)n[nH]c1=O,.,.,.,.,/,/,
CCC(C)Sc1ccc(-c2nc3ccc(C)cn3c2NCc2ccccc2)cc1 (configuration not stated),.,47,12,.,/,/,MC4R barr ag=.;MOR-DOR barr ag=.;EBI2 conf=.;EBI2 ag=.;bGal cs=.
COc1ccc(NC(=O)C2(C)CCCN(C(C)=O)C2)cc1F (configuration not stated),.,.,.,.,/,/,
O=C(/C=C/c1ccc(Br)cc1)N1CCN(c2cccc(C(F)(F)F)c2)CC1,.,94.1,14.4,.,/,/,MC4R barr ag=.;MOR-DOR barr ag=.;EBI2 conf=80.9;EBI2 ag=.;bGal cs=.
Clc1ccc(/C=N/NC2=Nc3cccc4cccc2c34)cc1,.,.,15.9,15.3,.,.,MC4R barr ag=22.2;MOR-DOR barr ag=.
COc1ccc(NC(=O)[C@H](C)NS(=O)(=O)c2ccc(NC(C)=O)cc2)cc1Cl,.,.,.,.,/,/,
C=CCn1c(SCC(=O)NNC(=O)Nc2ccc(C)cc2)nnc1-c1ccccc1,.,48,.,.,/,/,EBI2 conf=.;EBI2 ag=.;bGal cs=.
CC(=O)c1nn(-c2ccc(Cl)cc2)cc1C(=O)c1ccc(C)cc1,.,87.7,21.0,.,/,/,MC4R barr ag=12.9;MOR-DOR barr ag=.;EBI2 conf=51.4;EBI2 ag=.;bGal cs=.
O=C(NC(=S)N1CCOCC1)C12CC3CCC(CC(C3)C1)C2,.,.,.,.,/,/,
O=C(CCN1CCN(c2ccccc2)CC1)NNC(=O)c1cccc2ccccc12,.,.,.,.,/,/,
Cc1ccc(CNCC(O)(c2ccccc2)c2ccccc2)cc1,.,.,.,20,.,.,
CC(=O)c1nn(-c2ccc(Br)cc2)cc1C(=O)c1ccccc1,.,52.2,29.0,.,/,/,MC4R barr ag=.;MOR-DOR barr ag=19.0;EBI2 conf=.;EBI2 ag=.;bGal cs=.
COc1ccc(CC(N)c2csc(NC(=O)Nc3ccc(OC)cc3)n2)cc1 (configuration not stated),.,.,.,.,/,/,
SMILES,MC4R antagonist,EBI2 antag,MC4R ag barr,HTR2A ag,MOR ag counter,m5-HT2A ag conf,others
O=C(/C=C/c1ccc(OCCCF)cc1)NCc1ccc(Cl)cc1,.,50,15,.,/,/,MC4R barr ag=.;MOR-DOR barr ag=.;EBI2 conf=.;EBI2 ag=.;bGal cs=.
COc1ccc(CCN2C(=O)C(Oc3ccccc3)C2c2ccc3c(c2)OCO3)cc1 (configuration not stated),.,42,18,.,/,/,MC4R barr ag=.;MOR-DOR barr ag=.;EBI2 conf=.;EBI2 ag=.;bGal cs=.
Cc1ccc(C)c2[nH]c(=O)c(CN(CCN3CCCC3)C(=O)Nc3ccc(F)cc3)cc12,.,.,.,16.6,.,.,
CCCn1c(=S)[nH]c2cc(OC)c(OC)cc2c1=O,.,.,.,.,/,/,
O=C1CCN(Cc2ccccc2)C=C1c1ccc(C(F)(F)F)cc1,.,69.4,.,.,/,/,EBI2 conf=.;EBI2 ag=.;bGal cs=.
COc1cccc(-c2nc(NC(C)C)c3ccccc3n2)c1O,.,.,.,45.8,.,47.5,
CN(C)C(=O)C[C@@H]1CC[C@@H](NC(=O)C2CCC2)[C@@H](CO)O1,/,.,/,.,/,/,
Cc1ccc2nc(-c3ccc(F)cc3)c(CC3CCCCC3)n2c1,/,.,/,.,/,/,
COc1ccc(-c2csc(NC(=O)c3ccccc3NS(=O)(=O)c3ccc(F)c(F)c3)n2)cc1,.,.,15.1,17.9,.,24.1,MC4R barr ag=.;MOR-DOR barr ag=.
